Source: PubChem
Most compounds without a hit are left out; they make up all but 4% or so of the library.
Ecoli rRNA inh – reduced GFP signal of wild-type E. coli, primary screen, bacterial rRNA inhibitor project, GFP/RFP fluorescence, OD600, single point; E. coli WT GFP vs humanized-ribosome RFP mutants, 24 h; active compounds read low; DMSO median 0, no signal -100; GFP signal change (wild-type ribosome), % (no concentration beside the values); 1.6% of 350,000 active; AID 720706, 2013;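 active = significant combined selectivity score with lowered wild-type GFP, culture density cut under 30%, mutant RFP and density less affected; inactive = any of these conditions unmet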
FGF22 binding – binders of human FGF22 protein, primary screen, FGF22 synaptogenesis inhibitor project, biophysical, thermal shift, single point | Fibroblast growth factor 22 (Homo sapiens), Q9HCT0 | recombinant FGF22 thermal shift, SYPRO orange fluorescence; percent of sucrose octasulfate shift, DMSO zero | activity (Tm shift, normalised), % at 9.99 µM | 1.5% of 340,000 active | AID 651658, 2012;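 active = mean Tm shift, scaled 0 neutral to 100 positive control, at about 1.3% or above, every replicate too, limit read from the data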
Target sequence (Q9HCT0 whole entry, looked up): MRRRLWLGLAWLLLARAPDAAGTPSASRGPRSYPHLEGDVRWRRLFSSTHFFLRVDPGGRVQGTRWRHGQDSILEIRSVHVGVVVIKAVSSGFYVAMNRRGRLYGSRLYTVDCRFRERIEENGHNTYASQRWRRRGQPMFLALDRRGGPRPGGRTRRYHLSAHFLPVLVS
Statin myotox sup – suppressors of statin myotoxicity in C2C12 myotubes, primary screen, cell-based, single point, plate reader | C2C12 myotubes + simvastatin, ATP luminescence, 48 h; scaled: DMSO 0, geranylgeraniol control 100 | rescue of ATP level, % at 7.49 µM | 0.78% of 330,000 active;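 active = mean ATP rescue above about 67%, or every replicate alone reaching that limit, limit read from the data, passing the limit was not always enough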;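 also: myotubes were challenged with 10 µM simvastatin during compound exposure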
E-selectin induc – E-selectin induction in HUVECs, primary screen, imaging, HUVEC, immunofluorescence imaging, single point; P16581; normalized: neutral wells 0, TNF-alpha wells 100; activation, % at 7.58 µM; 0.37% of 260,000 active; AID 686992, 2013;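 active = mean E-selectin-positive cell signal at least 10% of the positive control, reached in at least 60% of replicates, without over 20% cell loss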
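Test system: HUVEC; input: 3,000 HUVEC/well; measured by: immunofluorescence imaging; read-out: % PE-positive cells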
SIRT5 inh – SIRT5 desuccinylase inhibitors, primary screen, biochemical, fluorescence imaging, single point, set 5; NAD-dependent protein deacylase sirtuin-5, mitochondrial (Homo sapiens), Q9NXA8; Purified SirT5, succinyl-peptide AMC, trypsin-coupled fluorescence; inhibition, % at 15 µM; 1.1% of 330,000 active; in the data active = inhibition above about 15%
Target sequence (Q9NXA8 whole entry, looked up): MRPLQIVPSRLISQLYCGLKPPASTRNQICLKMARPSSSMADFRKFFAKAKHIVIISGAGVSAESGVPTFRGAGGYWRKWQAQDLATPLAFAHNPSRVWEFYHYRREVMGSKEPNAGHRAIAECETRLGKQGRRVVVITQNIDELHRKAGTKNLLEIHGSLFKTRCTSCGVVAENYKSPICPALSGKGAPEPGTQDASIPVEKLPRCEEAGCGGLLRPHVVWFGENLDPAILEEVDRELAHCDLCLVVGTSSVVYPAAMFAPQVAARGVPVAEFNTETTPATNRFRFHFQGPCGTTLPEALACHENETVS
FN deposition inh – inhibitors of fibronectin matrix deposition, primary screen, AH1F cells, Alexa488-fibronectin fluorescence, plate reader; 0.086% of 350,000 active; inhibition, % at 12.6 µM; AID 743247, 2014; AH1F fibroblasts, overnight;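 active = mean inhibition across replicates of 30% or more, regardless of how many single replicates reach that level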;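 also: positive control wells lacked labelled fibronectin entirely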
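Material – AH1F fibroblast monolayer, labelled fibronectin deposition · Reagent – labelled fibronectin 24 nM · Timing – 1 h adhesion, overnight exposure · Measured by – fluorescence at 485 nm excitation, 525 nm emission · Read-out – inhibition of fibronectin deposition signal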
Starred values were filed as active, the others as inactive; ? = inconclusive; / = no result shown.

SMILES	Ecoli rRNA inh	FGF22 binding	Statin myotox sup	E-selectin induc	SIRT5 inh	FN deposition inh
COc1cccc(NC(=O)N2CC(=O)N3[C@H](C2)[C@@H](c2ccc(C#CCC4CCCC4)cc2)[C@@H]3CO)c1	3	0	/	1	21*	-12
C[C@H](CO)N1C[C@H](C)[C@H](CN(C)Cc2ccc(C(=O)Nc3ccccc3N)cc2)OCCCC[C@H](C)Oc2ccc(NC(=O)C3CCCCC3)cc2C1=O	-1	0	/	1	6	/
O=C(c1cn[nH]c1)N1CCc2c([nH]c3ccccc23)C1c1c(F)cccc1Cl (centres undefined)	-31	44*	15	0	2	3
COc1ccc(Cl)cc1NC(=S)N(Cc1cccnc1)Cc1ccco1	-24*	0	/	2	0	-3
CCc1nnc(NC(=O)CSc2nc3[nH]c(=O)cc(O)c3s2)s1	5	0	30	0	1	4
CCC(=O)Nc1ccc2c(c1)C(=O)N(C)C[C@H](OC)[C@H](C)CN(CC1CCOCC1)[C@H](C)CO2	1	/	0	0	/	/
C[C@H](CO)N1C[C@H](C)[C@H](CN(C)CC2CCCCC2)Oc2c(NC(=O)Nc3ccc(F)cc3)cccc2C1=O	1	0	7	-9	1	-3
COc1cc([N+](=O)[O-])ccc1NC(=S)NNC(=O)CCC(=O)Nc1ccccc1Cl	-17*	0	-2	0	-3	/
COCC(=O)N1CC2(CCN(C(=O)CN3CCOCC3)CC2)c2c([nH]c3cc(OC)ccc23)[C@@H]1CO	4	/	/	0	/	/
C[C@H]1CN([C@@H](C)CO)C(=O)c2c(c3ccccc3n2C)-c2ccccc2CO[C@@H]1CN(C)C(=O)c1cc(Cl)cc(Cl)c1	3	1	/	1	1	2
O=C(C[C@H]1C[C@H]2c3cc(NC(=O)C4CCC4)ccc3O[C@H]2[C@H](CO)O1)NCc1cccc(F)c1	3	-1	0	0	1	/
COc1ccc(NC(=O)N(C)C[C@H]2Oc3cc(C#CCC(C)C)ccc3S(=O)(=O)N([C@@H](C)CO)C[C@@H]2C)cc1	-2	0	-9	1	33*	/
CS(=O)(=O)c1ccc(Cl)c(NC(=O)CSc2n[nH]c(N)n2)c1	6	0	32	0	-3	0
COc1cc(C2=NOC(C(=O)NCc3cccs3)C2)cc(OC)c1OC (centres undefined)	/	/	87*	/	/	/
CC1CCCC(NC(=O)COC(=O)[C@@H](NC(=O)c2ccco2)C(C)C)C1C (some centres undefined)	-2	45*	/	0	1	4
CC(C)C(=O)N1CCC1(C)C(=O)Nc1ccccc1OC(F)F (centres undefined)	-2	0	7	0	2	0
O=c1nc(N2CCOCC2)nc(N/N=C/c2ccc3c(c2)OCO3)[nH]1	13	44*	/	/	7	4
O=C(Nc1cccc(S(=O)(=O)N2CCCCC2)c1)C1CC(=O)N(Cc2ccccc2)C1 (centres undefined)	-24*	0	8	/	1	-18
Cc1cccc(N=N/C(=C\O)C(=O)c2ccc(Br)cc2)c1	7	0	/	/	-4	5
C[C@H]1CN([C@@H](C)CO)C(=O)c2cc(NC(=O)Cn3cnnn3)ccc2O[C@H]1CN(C)Cc1ccc(Oc2ccccc2)cc1	1	0	13	139*	-1	/
COCCNC(=O)C[C@H]1C[C@H]2c3cc(NC(=O)Nc4ccc(F)cc4)ccc3O[C@H]2[C@H](CO)O1	-1	0	6	0	/	-5
O=C(NCc1ccccc1)C1CC(=O)N(C2CCCCC2)C1 (centres undefined)	5	0	-3	0	2	7
COc1ccc(OC)c(NC(=O)COC(=O)C2CCCCC2)c1	2	44*	5	0	/	-5
O=C(Cc1ccc(F)cc1)NCC1CCCO1 (centres undefined)	20	43*	4	-1	-3	-13
COc1ccc(CNC(=O)/C(C)=C\C(=O)O)cc1	/	43*	/	/	-1	3
SMILES	Ecoli rRNA inh	FGF22 binding	Statin myotox sup	E-selectin induc	SIRT5 inh	FN deposition inh
O=C(CCc1nc2ccccc2c(=O)[nH]1)Nc1nc(-c2cccs2)cs1	-1	0	-1	1	-1	3
COCC(=O)Nc1ccc2c(c1)OC[C@@H](C)N(C(=O)Cc1cccnc1)C[C@H](C)[C@@H](OC)CN(C)C2=O	2	0	-2	0	9	-4
C[C@H]1CN([C@@H](C)CO)S(=O)(=O)c2ccc(/C=C/c3ccccc3)cc2O[C@@H]1CN(C)Cc1ccccc1	-1	0	-21	/	22*	/
C[C@H](CO)N1C[C@H](C)[C@H](CN(C)Cc2ccncc2)Oc2c(NC(=O)Nc3ccc(F)cc3)cccc2C1=O	5	0	-3	105*	0	/
CNC[C@@H]1Oc2ccc(NS(C)(=O)=O)cc2C(=O)N(C)C[C@H]1C	3	/	/	/	/	-15
Nc1ccccc1Sc1ccccc1[N+](=O)[O-]	/	/	/	/	/	2
Cc1cccc(NC(=S)NC(=O)c2oc3ccccc3c2C)n1	-2	43*	-24	/	-3	2
Cn1cnc(C(=O)NCc2ccccc2)c1C(=O)NCc1ccccc1	-32*	0	5	0	/	0
C[C@@H]1CN([C@H](C)CO)S(=O)(=O)c2ccc(/C=C/c3ccccc3)cc2O[C@@H]1CN(C)C(=O)c1ccc2c(c1)OCO2	-5	/	9	0	23*	/
O=C(NCCOc1nc(N2CCCCC2)nc(N2CCCCC2)n1)Nc1ccccc1	1	44*	8	/	-1	9
O=C(C[C@H]1CC[C@@H](NC(=O)c2ccc3c(c2)OCO3)[C@H](CO)O1)NCc1ccc(Cl)cc1	-4	0	4	1	2	/
CC(C)NC(=O)N(C)C[C@@H]1Oc2ccc(NC(=O)Nc3cccc4ccccc34)cc2CC(=O)N([C@@H](C)CO)C[C@@H]1C	-2	-1	?	1	-2	/
